Assay results reported in ChEMBL document CHEMBL3745659, “Synthesis and Characterization of 4,11-Diaminoanthra[2,3-b]furan-5,10-diones: Tumor Cell Apoptosis through tNOX-Modulated NAD(+)/NADH Ratio and SIRT1” (J Med Chem, 2015).
The source made the active and inactive calls. The calls are words filed in the database; no cut-off is given here.

Legend:
[1] = system: CCRF-CEM; test: Antiproliferative activity against human CEM cells after 72 hrs by MTT assay; assay type: functional, cell-based
[2] = Antiproliferative activity against human HCT116 cells after 72 hrs by MTT assay; assay type: functional, cell-based; conditions: HCT-116, 72 h
[3] = system: K562; test: Antiproliferative activity against human K562 cells after 72 hrs by MTT assay; assay type: functional, cell-based; conditions: K562, 72 h
[4] = Antiproliferative activity against human K562/4 cells after 72 hrs by MTT assay; assay type: functional, cell-based; conditions: K562/4, 72 h
[5] = Drug uptake in human K562/4 cells at 3 uM incubated for 2 hrs in presence of verapamil by flow cytometric analysis; assay type: ADME, cell-based; conditions: k562/4, 2 h
Outline: (§1)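 K562 and K562/4 cells incubated 2 h with 3 µM compound; uptake measured by flow cytometry as ratios (arbitrary units) of mean fluorescence channels of the histograms; verapamil (10 µM), a Pgp transport blocker, added 30 min before compound where used.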

[6] = system: K562; test: Drug uptake in human K562 cells at 3 uM incubated for 2 hrs in presence of verapamil by flow cytometric analysis; assay type: ADME, cell-based; conditions: k562, 2 h; outline: as §1
[7] = Drug uptake in human K562/4 cells at 3 uM incubated for 2 hrs by flow cytometric analysis; assay type: ADME, cell-based; conditions: k562/4, 2 h; outline: as §1
[8] = system: AGS; test: Downregulation of tNOX protein level in human AGS cells at 0.1 to 0.5 uM after 24 hrs by Western blot analysis; assay type: functional, cell-based
[9] = system: L1210; test: Antiproliferative activity against mouse L1210 cells after 72 hrs by MTT assay; conditions: L1210, 72 h
[10] = system: HeLa; test: Antiproliferative activity against human HeLa cells after 72 hrs by MTT assay; assay type: functional, cell-based
[11] = biological target: T1, DNA topoisomerase 1 (Homo sapiens) (UniProt P11387); test: Inhibition of Top1 (unknown origin)-mediated relaxation of pBR322 DNA at 0.5 to 10 uM incubated for 30 mins by ethidium bromide staining-based gel electrophoresis assay
T1 sequence (whole entry): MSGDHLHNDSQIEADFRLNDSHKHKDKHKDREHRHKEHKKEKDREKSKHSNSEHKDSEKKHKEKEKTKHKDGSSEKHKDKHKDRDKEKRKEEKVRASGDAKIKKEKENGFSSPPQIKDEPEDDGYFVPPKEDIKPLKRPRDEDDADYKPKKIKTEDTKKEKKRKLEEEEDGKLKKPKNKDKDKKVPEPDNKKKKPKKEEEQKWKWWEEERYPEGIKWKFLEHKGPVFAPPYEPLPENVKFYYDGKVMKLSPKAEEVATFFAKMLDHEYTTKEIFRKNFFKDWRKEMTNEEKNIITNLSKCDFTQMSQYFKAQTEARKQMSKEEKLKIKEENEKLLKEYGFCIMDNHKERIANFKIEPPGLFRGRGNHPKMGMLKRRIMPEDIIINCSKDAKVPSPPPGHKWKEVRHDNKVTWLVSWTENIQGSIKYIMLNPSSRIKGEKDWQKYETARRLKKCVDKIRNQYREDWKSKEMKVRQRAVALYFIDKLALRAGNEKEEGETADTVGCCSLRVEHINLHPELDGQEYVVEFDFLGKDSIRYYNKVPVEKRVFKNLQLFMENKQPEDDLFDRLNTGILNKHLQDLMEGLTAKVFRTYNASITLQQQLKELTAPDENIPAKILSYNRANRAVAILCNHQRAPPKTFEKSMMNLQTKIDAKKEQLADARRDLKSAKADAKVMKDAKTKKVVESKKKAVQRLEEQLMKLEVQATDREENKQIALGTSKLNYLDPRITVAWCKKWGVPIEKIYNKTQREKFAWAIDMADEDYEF
Outline: (§2)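 Supercoiled pBR322 plasmid treated with Top1 without drug or with compound at 0.5, 2.5 or 10 µM; camptothecin as reference; relaxation assessed by gel electrophoresis.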

[12] = system: AGS; test: Induction of apoptosis in human AGS cells after 24 hrs by annexin V-FITC staining-based flow cytometric analysis; assay type: functional, cell-based
Outline: (§3)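 AGS cells exposed to compound for 24 h; Annexin V-FITC staining and flow cytometry used to give percentage of apoptotic cells; mean ± S.E. from at least three independent experiments.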

[13] = system: AGS; test: Induction of apoptosis in human AGS cells assessed as necrotic cells at 10 uM after 24 hrs by annexin V-FITC staining-based flow cytometric analysis (Rvb=1.1%); assay type: functional
[14] = system: AGS; test: Induction of apoptosis in human AGS cells assessed as late apoptotic cells at 10 uM after 24 hrs by annexin V-FITC staining-based flow cytometric analysis (Rvb=5.5%); assay type: functional; outline: as §3
[15] = system: AGS; test: Induction of apoptosis in human AGS cells assessed as early apoptotic cells at 10 uM after 24 hrs by annexin V-FITC staining-based flow cytometric analysis (Rvb=9.8%); assay type: functional; outline: as §3
[16] = system: AGS; test: Induction of apoptosis in human AGS cells assessed as viable cells at 10 uM after 24 hrs by annexin V-FITC staining-based flow cytometric analysis (Rvb=83.7%); assay type: functional; outline: as §3
[17] = system: AGS; test: Upregulation of phosphorylated p53 level in human AGS cells at 1 and 5 uM after 24 hrs by Western blot analysis; assay type: functional, cell-based
[18] = system: AGS; test: Downregulation of Bid protein level in human AGS cells after 24 hrs by Western blot analysis; assay type: functional, cell-based
[19] = system: AGS; test: Upregulation of caspase3-directed PARP cleavage in human AGS cells at 1 to 5 uM after 24 hrs by Western blot analysis; assay type: functional, cell-based
[20] = system: K562; test: Resistance index, ratio of IC50 for human K562/4 cells to IC50 for human K562 cells; assay type: functional
[21] = biological target: T2, NAD-dependent protein deacetylase sirtuin-1 (Homo sapiens) (UniProt Q96EB6); test: Inhibition of human recombinant SIRT1 deacetylase activity using Arg-His-Lys-Lys(epsilon-acetyl)-AMC as substrate at 5 uM incubated for 45 mins by fluorescence analysis
T2 sequence (whole entry): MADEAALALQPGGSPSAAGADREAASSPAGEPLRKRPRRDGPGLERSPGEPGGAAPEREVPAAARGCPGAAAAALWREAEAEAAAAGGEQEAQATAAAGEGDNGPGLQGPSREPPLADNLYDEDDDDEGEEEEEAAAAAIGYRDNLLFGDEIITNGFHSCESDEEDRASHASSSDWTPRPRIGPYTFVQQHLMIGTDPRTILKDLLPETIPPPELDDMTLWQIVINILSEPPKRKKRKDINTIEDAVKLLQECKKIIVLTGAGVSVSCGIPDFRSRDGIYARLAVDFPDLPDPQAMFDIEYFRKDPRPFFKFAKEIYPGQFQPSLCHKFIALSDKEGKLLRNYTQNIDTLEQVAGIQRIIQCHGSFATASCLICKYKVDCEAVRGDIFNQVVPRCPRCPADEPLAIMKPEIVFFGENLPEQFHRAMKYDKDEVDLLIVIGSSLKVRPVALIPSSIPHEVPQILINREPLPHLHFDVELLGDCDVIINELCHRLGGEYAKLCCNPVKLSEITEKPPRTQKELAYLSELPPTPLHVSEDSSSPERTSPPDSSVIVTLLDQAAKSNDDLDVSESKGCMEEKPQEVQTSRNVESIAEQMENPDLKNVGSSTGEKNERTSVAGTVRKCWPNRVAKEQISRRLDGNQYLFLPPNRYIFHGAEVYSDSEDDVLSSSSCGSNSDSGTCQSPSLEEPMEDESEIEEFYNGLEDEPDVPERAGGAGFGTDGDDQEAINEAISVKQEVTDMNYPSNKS

[22] = system: AGS; test: Downregulation of tNOX protein level in human AGS cells at 1 and 5 uM after 24 hrs by Western blot analysis; assay type: functional, cell-based
[23] = biological target: T1, DNA topoisomerase 1 (Homo sapiens); test: Inhibition of Top1 (unknown origin)-mediated relaxation of pBR322 DNA at 2.5 uM incubated for 30 mins by ethidium bromide staining-based gel electrophoresis assay; outline: as §2
[24] = biological target: T1, DNA topoisomerase 1 (Homo sapiens); test: Inhibition of Top1 (unknown origin)-mediated relaxation of pBR322 DNA at 0.5 uM incubated for 30 mins by ethidium bromide staining-based gel electrophoresis assay; outline: as §2
[25] = system: AGS; test: Upregulation of total p53 level in human AGS cells at 1 and 5 uM after 24 hrs by Western blot analysis; assay type: cell-based
[26] = system: AGS; test: Upregulation of caspase3-directed PARP cleavage in human AGS cells at 5 uM after 24 hrs by Western blot analysis; assay type: functional, cell-based
[27] = system: AGS; test: Upregulation of acetylated p53 level in human AGS cells at 1 and 5 uM after 24 hrs by Western blot analysis; assay type: functional, cell-based
[28] = system: AGS; test: Downregulation of SIRT1 protein level in human AGS cells at 1 and 5 uM after 24 after 24 hrs by Western blot analysis; assay type: functional, cell-based
[29] = biological target: T2, NAD-dependent protein deacetylase sirtuin-1 (Homo sapiens); test: Inhibition of human recombinant SIRT1 deacetylase activity using Arg-His-Lys-Lys(epsilon-acetyl)-AMC as substrate incubated for 45 mins by fluorescence analysis
[30] = system: AGS; test: Induction of apoptosis in human AGS cells assessed as change in mitochondrial transmembrane potential incubated for 1.5 hrs by DiOC6(3) dye-based flow cytometric analysis; assay type: functional, cell-based
[31] = system: Calf thymus DNA; test: Binding affinity to calf thymus double stranded DNA by spectrophotometric titration method; assay type: nucleic-acid assay; conditions: Bos taurus
Outline: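 Absorption spectra of compound recorded while double-stranded DNA concentration was increased (spectrophotometric titration); extinction at absorption maxima 540 and 585 nm and band shift followed.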

Row | SMILES | IC50 [1] [nM] | IC50 [3] [nM] | IC50 [9] [nM] | IC50 [10] [nM] | IC50 [2] [nM] | IC50 [4] [nM] | Activity [8] | Activity [12] | Activity [17] | Activity [18] | Ratio IC50 [20] | Activity [26] | Activity [27] | Activity [28] | further results
1 | COc1cccc2c1C(=O)c1c(O)c3c(c(O)c1C2=O)C[C@@](O)(C(=O)CO)C[C@@H]3O[C@H]1C[C@H](N)[C@H](O)[C@H](C)O1 [DOXORUBICIN] | 60 | 120 | 370 |  | 110 | 9750 | Active |  |  |  |  |  |  |  | Drug uptake [5]: Not Active; Drug uptake [6]: Active; Drug uptake [7]: Not Active
2 | CN1CCN(C(=O)c2cc3c(NCCN)c4c(c(NCCN)c3o2)C(=O)c2ccccc2C4=O)CC1 | 25000 | 25200 | 26100 | 61300 | 3100 | > 100000 |  | inactive | Active | Active | >4 |  |  |  | inhibition [11]: inactive; Activity [13]: inactive; Activity [14]: inactive; Activity [15]: inactive; Activity [16]: inactive; Activity [19]: inactive; inhibition [21]: inactive; Activity [22]: inactive
3 | NCCCNc1c2c(c(NCCCN)c3occc13)C(=O)c1ccccc1C2=O | 890 |  | 730 | 870 | 410 |  |  |  |  |  |  |  |  |  | 
4 | NC(=O)c1cccnc1 |  |  |  |  |  |  |  |  |  |  |  |  |  |  | inhibition [29]: Active
5 | O=C1c2ccccc2C(=O)c2c1c(NCCNCCO)c1ccoc1c2NCCNCCO | 430 | 110 | 140 | 460 | 220 | 9800 | Active | Dose-dependent effect | Active | Active | 89.09 | Active | Active | Active | Activity [30]: Active; Drug uptake [5]: Active
6 | CN(C)CCNc1c2c(c(NCCN(C)C)c3occc13)C(=O)c1ccccc1C2=O | 340 | 120 | 230 | 390 | 150 | 210 | Active | Dose-dependent effect | Active | Active | 1.75 | Active | Active | Active | Activity [30]: Active
7 | NCCNc1c2c(c(NCCN)c3occc13)C(=O)c1ccccc1C2=O | 750 | 110 | 300 | 550 | 110 | 150 | Active | Dose-dependent effect | Active | Active | 1.36 | Active | Active | Active | Activity [30]: Active; inhibition [21]: Active
8 | N=C(N)NCCNc1c2c(c(NCCNC(=N)N)c3sccc13)C(=O)c1ccccc1C2=O |  |  |  |  |  |  |  |  |  |  |  |  |  |  | inhibition [23]: Active
9 | Cc1cc2c(NCCNC(=N)N)c3c(c(NCCNC(=N)N)c2o1)C(=O)c1ccccc1C3=O |  |  |  |  |  |  |  |  |  |  |  |  |  |  | inhibition [23]: Active
10 | O=C1c2c(O)ccc(O)c2C(=O)c2c(NCCNCCO)ccc(NCCNCCO)c21 |  |  |  |  |  |  |  |  |  |  |  |  |  |  | Ka [31]: 1 ×10⁶ /M

Second part, led by results:

Row | IC50 [1] [nM] | IC50 [3] [nM] | IC50 [9] [nM] | IC50 [10] [nM] | SMILES | IC50 [2] [nM] | IC50 [4] [nM] | Activity [8] | Activity [12] | Activity [17] | Activity [18] | Ratio IC50 [20] | Activity [26] | Activity [27] | Activity [28] | further results
11 |  |  |  | 190 | CNCCNc1c2c(c(NCCNC)c3oc(C)cc13)C(=O)c1ccccc1C2=O | 1600 | 4260 |  |  |  |  | 35.5 |  |  |  | 
12 | 105000 |  | 26400 | 83800 | NCCNC(=O)c1cc2c(NCCN)c3c(c(NCCN)c2o1)C(=O)c1ccccc1C3=O | 6520 |  |  |  |  |  |  |  |  |  | 
13 | 97700 | 49500 | 79300 | 38400 | CN1CCN(C(=O)c2cc3c(NCCNC(=N)N)c4c(c(NCCNC(=N)N)c3o2)C(=O)c2ccccc2C4=O)CC1 | 4500 | > 100000 |  | inactive | inactive | inactive | >2 | inactive | inactive | inactive | inhibition [23]: Active; inhibition [24]: Active; Activity [13]: inactive; Activity [14]: inactive; Activity [15]: inactive; Activity [16]: inactive; Activity [25]: Not Active; Activity [22]: inactive
